Compound activity as filed in PubChem BioAssay.
STAT3 act: increases IL-6 driven STAT3 reporter signal; actives 0.91% (n = 190,000); U3A cells, IL-6 STAT3-luciferase reporter, luminescence; 100% = signal with IL-6 EC80 alone; activation (% of control), % at 5.6 µM;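 active = activation above the screen-wide mean of compound activation plus 3 SD, cut at about 130% in these data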;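 note: 0% = background luminescence of wells with medium and substrate only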
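Detection: reporter luminescence signal / Assay system: STAT1-lacking human U3A cells, STAT3 luciferase reporter / Incubation: compound pre-incubation 1 h before IL-6, then 6 h stimulation at 37 °C / Control set: IL-6-only high control / Read-out: % activation relative to IL-6 control / Probe or stimulus: Interleukin-6, 33 ng/mL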
HSF1 inhib: HSF1 inhibition. activity change, negative = inhibition, % at 7.5 µM (by protocol). actives 0.77% (n = 300,000). NIH3T3-HGL HSE-luciferase, MG132-induced, luminescence 8 h; active compounds read low;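 active = more than half of replicate wells show activity change below -50%, luminescence cut by over half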;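 note: luciferase reports HSF-1 transcriptional activity via heat shock element; 0% = median of DMSO wells and -100% = zero luminescence signal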
Hsp70 activator: Hsp70 transcriptional activation, primary screen; actives 0.04% (n = 200,000); activation, % at 10 µM; HeLa Hsp70 promoter luciferase reporter, luminescence; scaled: vehicle 0, proteasome-inhibitor control 100%; AID 1203;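 active = activation above the mean across all tested compounds plus 3 SD, cutoff set per campaign, cut at about 5.5% in these data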;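 note: 100% = MG132 at 30 µM as the positive control and 0% = DMSO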
PolyA inhibitor: blocks polyadenylation in yeast reporter cells; S. cerevisiae SKY197-pL101 polyadenylation reporter, beta-gal luminescence; efflux-impaired pdr1/pdr3 knockout yeast; score 100 = 6 SD above DMSO; activity score, % at 12 µM; actives 0.02% (n = 300,000);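 active = lowest replicate activity score at least 50, where 100 means six control SD above control mean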;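 note: yeast exposed to compound for 9 h at 30 °C; higher score means more reporter readthrough which indicates perturbed polyadenylation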
PERK inhibitor: human PERK inhibition, primary cell-based screen | Q9NZJ5 | CHO PERK-DD fusion, SEAP luminescence translation reporter | inhibition, % at 5.6 µM | actives 0.17% (n = 220,000);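 active = inhibition above the mean inhibition of all tested compounds plus 3 SD, set separately per screening campaign, cut at about 2.9% in these data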;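 note: PERK kinase domain activated by AP20187 dimerizer at 100 nM; 0% = DMSO with dimerizer and 100% = rapamycin at 8.4 µM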
AHR activator: activates the human aryl hydrocarbon receptor; activation, % at 5 µM; AHR-responsive luciferase reporter cells, luminescence; AID 2796; actives 2.5% (n = 320,000); in the data active = activation above about 47%;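 note: 0% = vehicle wells and 100% = reference agonist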
Target sequence (P35869 whole entry, looked up): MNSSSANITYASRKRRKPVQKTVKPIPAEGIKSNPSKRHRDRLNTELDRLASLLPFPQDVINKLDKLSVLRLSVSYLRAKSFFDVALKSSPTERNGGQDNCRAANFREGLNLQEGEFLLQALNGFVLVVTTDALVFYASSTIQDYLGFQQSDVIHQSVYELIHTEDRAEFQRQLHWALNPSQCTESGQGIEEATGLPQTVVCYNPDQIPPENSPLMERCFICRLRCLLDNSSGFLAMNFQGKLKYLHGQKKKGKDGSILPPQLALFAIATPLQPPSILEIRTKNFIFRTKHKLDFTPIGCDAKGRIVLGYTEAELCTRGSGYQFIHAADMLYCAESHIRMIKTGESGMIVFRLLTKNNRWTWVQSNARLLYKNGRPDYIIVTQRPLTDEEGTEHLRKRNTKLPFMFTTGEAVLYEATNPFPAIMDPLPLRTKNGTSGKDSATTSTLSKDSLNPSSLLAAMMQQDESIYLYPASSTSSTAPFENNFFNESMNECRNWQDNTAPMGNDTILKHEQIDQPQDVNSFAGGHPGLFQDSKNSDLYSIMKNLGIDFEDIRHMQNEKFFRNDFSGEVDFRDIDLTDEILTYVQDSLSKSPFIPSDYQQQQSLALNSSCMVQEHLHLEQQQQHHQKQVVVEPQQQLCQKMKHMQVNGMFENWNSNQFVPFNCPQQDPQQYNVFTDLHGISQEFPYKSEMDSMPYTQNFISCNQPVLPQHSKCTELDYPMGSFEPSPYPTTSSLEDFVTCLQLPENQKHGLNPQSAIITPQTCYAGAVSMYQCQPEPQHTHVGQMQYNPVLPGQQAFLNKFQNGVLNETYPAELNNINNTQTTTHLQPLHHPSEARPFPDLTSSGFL
* hit, by the source's call; ? = inconclusive; . = no result shown. A selection: hits, their analogues and other compounds. The true share with any hit is near 3.6%.

SMILES	STAT3 act	HSF1 inhib	Hsp70 activator	PolyA inhibitor	PERK inhibitor	AHR activator
O=c1c2cc(Br)ccc2[nH]c(=S)n1Cc1ccccc1	.	4	.	-23	.	4
COc1ccccc1NS(=O)(=O)c1cc(C(=O)NCCC(C)C)ccc1F	103	0	0	25	1	4
CN(C)S(=O)(=O)Oc1ccsc1C(=O)Nc1ccc(C(F)(F)F)cc1	122	-4	0	-9	0	55*
O=C(CC(Nc1ccccc1Cl)C(=O)O)c1ccccc1 (configuration not stated)	49	?	0	3	0	6
Cc1ccc(-c2cc(-c3ccc(C)cc3O)[nH]n2)cc1	.	52	.	-21	.	68*
COc1ccc(C(=O)N2CC(=O)N(CCc3ccccc3)C(=O)C2)cc1OC	144*	.	0	-3	0	22
CCSc1nnc(NC(=O)c2ccc3ccccc3n2)s1	125	18	0	9	-2	64*
COc1ccc(S(=O)(=O)N(CC(=O)Nc2ccc3c(c2)OCO3)c2ccccc2OC)cc1	108	-7	0	0	0	47*
Oc1csc(Cc2nc(-c3ccc4ccccc4c3)cs2)n1	163*	-2	0	-18	-1	83*
CN(Cc1nccn1C)C(=O)C1CCC(=O)N(Cc2cccc(C(F)(F)F)c2)C1 (configuration not stated)	.	3	.	-3	.	-1
CC(=O)Nc1ccc2nc(-c3ccncc3)[nH]c2c1	105	-14	0	2	0	13
C[n+]1ccccc1/C=C/c1cc(Br)ccc1O	.	8	.	20	.	60*
O=C(O)C1CCCCC1C(=O)Nc1cccc(Br)c1 (configuration not stated)	.	.	.	.	.	2
O=C(CCC1CC(=O)Nc2ccccc21)NCc1cccnc1 (configuration not stated)	102	-5	0	-17	0	1
COc1ccc(NC(=O)CSc2nc3c([nH]c4ccccc43)c(=O)n2C)cc1	135*	-1	0	0	0	20
CCn1nc(C)c(/C=N\NC(=O)c2cccc(OC)c2)c1C	94	-7	0	10	1	49*
CCc1cc[n+](C2=C([O-])c3ccccc3C(=O)/C2=N\S(=O)(=O)c2cccs2)cc1	108	19	0	0	0	68*
Cc1nnc(NC(=O)CSc2nnc(CC(=O)Nc3ccccc3C)n2C)s1	.	-9	.	-6	.	-1
O=C(c1ccccc1)N1CCN(c2ccc([N+](=O)[O-])c(NCc3cccnc3)c2)CC1	103	-10	0	6	-1	25
CC(=O)N[C@H](Cc1c[nH]c2ccccc12)C(=O)O	.	-3	.	9	.	0
COc1ccc(Cl)cc1C(=O)N/N=C/c1ccc(N2CCOCC2)cc1	97	-7	0	-4	1	53*
CC(=O)Nc1ccc(S(=O)(=O)NCCC(=O)N2CCc3ccccc32)cc1	.	1	.	5	.	8
COc1ccccc1NC(=O)CSc1nc(=O)n(Cc2ccncc2)c2c1CCCC2	.	2	.	-7	.	10
Clc1ccc(Oc2nnnn2-c2ccccc2)cc1	85	9	0	-14	0	-3
Cc1[nH]n(-c2ccccc2)c(=O)c1N=Nc1ccc2c(c1)OCCO2	107	.	0	-8	0	2
SMILES	STAT3 act	HSF1 inhib	Hsp70 activator	PolyA inhibitor	PERK inhibitor	AHR activator
Cc1ccc(NC(=O)CCNS(=O)(=O)c2ccc(OC(F)(F)F)cc2)c(O)c1	.	2	.	4	.	0
O=C(Nc1ccc(Cl)c(Cl)c1)Nc1ccon1	.	8	.	14	.	71*
CC(=O)c1ccc(-c2nnc(CCC(=O)N(C)Cc3c(C)nc4ccccn34)o2)s1	90	-3	0	5	1	1
CC(C)(C)c1ccc(S(=O)(=O)NNC(=O)c2cc3ccccc3[nH]2)cc1	.	18	.	-18	.	74*
COC(=O)C(Cc1ccccc1)NC(=O)CNC(=O)c1sc2ccccc2c1Cl (configuration not stated)	.	-53*	.	1	.	3
CCN(CC)c1ccc(C2Nc3cccc4cccc(c34)N2)cc1	.	-20	.	3	.	15
COc1ccc2cc(N=Cc3nc(-c4ccc(C)cc4)oc3O)cnc2c1	95	-3	0	5	0	4
CC1CCN(C(=O)C2c3ccccc3C(=O)N3CCc4ccccc4C23)CC1 (configuration not stated)	96	0	-1	-9	-1	3
COc1ccc(Cl)cc1NC(=O)CN(C)C(=O)Cn1c(=O)oc2ccccc21	.	-58*	.	-9	.	3
CC(C)CNS(=O)(=O)c1ccc(CCC(=O)N2CCOCC2)cc1	100	-73*	0	18	1	-1
Cc1ccc(-c2[nH]nc(N)c2N=Nc2cccc(Cl)c2C)cc1	106	.	0	.	0	.
Cc1onc(-c2ccccc2)c1C(=O)Nc1sc2c(c1C(N)=O)CCC2	84	-59*	0	4	-1	5
Brc1cccc(Nc2nc(-c3cccnc3)cs2)c1	.	10	.	-26	.	70*
Nn1c(-c2cccc(Br)c2)n[nH]c1=S	102	-54*	0	-12	1	0
N#C/C(=C(/O)CSc1ccccn1)c1nc2ccccc2s1	112	-3	0	2	-1	51*
NC(=O)C1CCN(C(=O)C2c3ccccc3C(=O)N3CCc4ccccc4C23)CC1 (configuration not stated)	118	-4	0	5	1	61*
NNC(=S)NC1CC2CC1C1C=CCC21 (configuration not stated)	.	-54*	.	29	0	6
CCOc1cc(/C=N/NC(=O)c2ccc3c(c2)OCCO3)cc(Br)c1O	.	-73*	.	6	.	3
COc1cc(NC(=O)c2cccnc2)c(Cl)cc1NC(=O)c1ccc(Cl)cc1	.	4	.	0	.	63*
O=C(Cc1cccs1)NCCCc1ccccc1	104	-8	0	-3	1	2
CCN(CC)C(=O)Cn1ccc(NC(C)=O)nc1=O	.	1	.	4	1	2
Cc1ccnc(NS(=O)(=O)c2ccc(NC(=O)c3ccccc3F)cc2)n1	.	-1	.	10	.	58*
O=C(COC(=O)Cc1ccc(Br)cc1)NCc1ccc(F)cc1	106	-2	0	-10	1	0
Cc1nn(CC(C)C)c(Cl)c1C(=O)N(C)CC(=O)Nc1c(Cl)cccc1Cl	.	-1	.	-13	.	-1
CCn1cnc2cc(NCc3cccs3)ccc21	105	6	0	-7	0	8
CSc1nc2cc(C)nn2c(-c2ccccc2)c1C#N	.	-1	.	18	0	1
COc1cccc(CNc2ccc3[nH]c(=O)[nH]c3c2)c1OCc1ccccc1F	.	-1	.	0	.	8
CCN(CC)c1ncnc2c1ncn2Cc1c(Cl)cccc1Cl	98	-2	0	-3	-2	10
